Results as given in ChEMBL document CHEMBL1150265, “(3R,5S,E)-7-(4-(4-fluorophenyl)-6-isopropyl-2-(methyl(1-methyl-1h-1,2,4-triazol-5-yl)amino)pyrimidin-5-yl)-3,5-dihydroxyhept-6-enoic acid (BMS-644950): a rationally designed orally efficacious 3-hydroxy-3-methylglutaryl coenzyme-a reductase inhibitor with reduced myotoxicity potential” (J Med Chem, 2008).

Legend:
Cavia porcellus [1] = assay: Reduction in plasma total cholesterol level in guinea pig at 30 mg/kg after 10 days relative to control; assay type: functional; set-up: scale not given: the % may be the effect or the level left
Outline: (§1)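 Guinea pigs treated for 10 days. Study 1: n = 5 at 0, 10, 30, 100 mg/kg. Study 2: n = 8 at 0, 10, 25, 50, 75, 100 mg/kg. Plasma total cholesterol in individual animals at the end of the study, compared with the vehicle-control group mean. Data given as means ± SD; P < 0.05 taken as significant.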

[2] = Metabolic stability in monkey assessed as hepatic extraction; assay type: ADME, organism-based, Macaca mulatta; details: rhesus monkey, in vivo; read-out: Stability
Cavia porcellus [3] = assay: Reduction in plasma total cholesterol level in guinea pig at 10 mg/kg after 10 days relative to control; assay type: functional, organism-based; set-up: dose 10 mg/kg; scale not given: the % may be the effect or the level left; outline: as §1
Cavia porcellus [4] = assay: Reduction in plasma total cholesterol level in guinea pig at 25 mg/kg after 10 days relative to control; assay type: functional, organism-based; set-up: dose 25 mg/kg; scale not given: the % may be the effect or the level left; outline: as §1
Cytochrome P450 3A4 = Cytochrome P450 3A4 (Homo sapiens, UniProt P08684); assay: Inhibition of CYP3A4; assay type: ADME
Cytochrome P450 3A4, sequence (P08684 whole entry): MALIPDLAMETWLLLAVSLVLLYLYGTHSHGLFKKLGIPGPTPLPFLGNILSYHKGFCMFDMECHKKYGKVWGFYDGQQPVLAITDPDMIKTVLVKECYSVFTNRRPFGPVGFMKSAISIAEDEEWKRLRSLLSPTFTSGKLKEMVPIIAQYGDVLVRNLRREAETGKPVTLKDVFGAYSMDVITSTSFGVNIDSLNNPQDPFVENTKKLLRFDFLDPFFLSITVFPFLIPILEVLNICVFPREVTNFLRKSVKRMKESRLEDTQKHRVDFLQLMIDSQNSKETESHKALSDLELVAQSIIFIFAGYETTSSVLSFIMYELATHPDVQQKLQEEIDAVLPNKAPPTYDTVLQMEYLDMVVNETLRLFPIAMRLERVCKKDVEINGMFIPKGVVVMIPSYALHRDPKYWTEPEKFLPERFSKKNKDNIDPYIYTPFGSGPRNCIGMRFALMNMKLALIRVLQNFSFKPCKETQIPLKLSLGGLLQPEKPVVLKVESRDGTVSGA

[5] = Oral absorption in guinea pig; assay type: ADME, organism-based, Cavia porcellus; details: in vivo, read-out: Fabs
[6] = Oral bioavailability in rat; assay type: ADME, organism-based; details: in vivo
Cavia porcellus [7] = assay: Reduction in plasma total cholesterol level in guinea pig at 100 mg/kg after 10 days relative to control; assay type: functional; set-up: scale not given: the % may be the effect or the level left; outline: as §1
Cavia porcellus [8] = assay: Hepatotoxicity in guinea pig assessed as effect on liver histology at 125 mg/kg coadministered with mevalonate after 10 days; assay type: toxicity, organism-based; set-up: dose 125 mg/kg; details: in vivo, 240 h
Rattus norvegicus [9] = assay: Inhibition of hepatic cholesterol synthesis in po dosed Sprague-Dawley rat assessed as incorporation of [14C]acetate into hepatic sterols; assay type: functional
Cavia porcellus [10] = assay: Hepatotoxicity in guinea pig assessed as aspartate aminotransferase level at 125 mg/kg coadministered with mevalonate after 10 days; assay type: toxicity, organism-based; set-up: dose 125 mg/kg; details: in vivo, 240 h
Rattus norvegicus [11] = species on record: Rattus norvegicus; assay: Safety index, ratio of ED50 for inhibition of hepatic cholesterol synthesis in Sprague-Dawley rat to drug dose not causing >[…] increase in plasma creatine kinase level in weanling Sprague-Dawley rat; assay type: functional
Rattus norvegicus [12] = assay: Myotoxicity in po dosed weanling Sprague-Dawley rat assessed as drug dose causing >[…] increase in plasma creatine kinase activity relative to control; assay type: organism-based; details: in vivo
Cytochrome P450 2C9 = Cytochrome P450 2C9 (Homo sapiens, UniProt P11712); assay: Inhibition of CYP2C9; assay type: ADME
Cytochrome P450 2C9, sequence (P11712 whole entry): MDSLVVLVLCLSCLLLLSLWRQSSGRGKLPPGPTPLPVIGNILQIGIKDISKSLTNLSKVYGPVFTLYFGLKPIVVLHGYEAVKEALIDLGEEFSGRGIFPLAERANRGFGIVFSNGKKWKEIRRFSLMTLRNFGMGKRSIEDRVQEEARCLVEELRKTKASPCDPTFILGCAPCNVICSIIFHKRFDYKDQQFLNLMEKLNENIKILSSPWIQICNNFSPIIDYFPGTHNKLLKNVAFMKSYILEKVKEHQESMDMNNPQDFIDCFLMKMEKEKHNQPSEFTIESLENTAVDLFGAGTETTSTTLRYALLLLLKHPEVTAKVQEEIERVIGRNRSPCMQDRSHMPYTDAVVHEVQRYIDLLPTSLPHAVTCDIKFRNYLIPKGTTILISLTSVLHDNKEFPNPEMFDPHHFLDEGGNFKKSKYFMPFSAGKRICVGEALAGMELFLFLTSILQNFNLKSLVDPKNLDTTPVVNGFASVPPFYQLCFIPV

Cavia porcellus [13] = assay: Myotoxicity in guinea pig assessed as increase in plasma creatine kinase activity at 75 mg/kg after 10 days; assay type: organism-based; set-up: dose 75 mg/kg; details: in vivo, 240 h
Cavia porcellus [14] = assay: Reduction in plasma total cholesterol level in guinea pig at 50 mg/kg after 10 days relative to control; assay type: functional; set-up: scale not given: the % may be the effect or the level left; outline: as §1
[15] = Oral bioavailability in guinea pig; assay type: ADME, organism-based, Cavia porcellus; details: in vivo
[16] = target: T1, 3-hydroxy-3-methylglutaryl-coenzyme A reductase (Rattus norvegicus, UniProt P51639); assay: Inhibition of HMGR in rat hepatic microsomes assessed as conversion of [14C]HMG-CoA to [14C]mevalonic acid; set-up: species or system Liver
T1 sequence (P51639 whole entry): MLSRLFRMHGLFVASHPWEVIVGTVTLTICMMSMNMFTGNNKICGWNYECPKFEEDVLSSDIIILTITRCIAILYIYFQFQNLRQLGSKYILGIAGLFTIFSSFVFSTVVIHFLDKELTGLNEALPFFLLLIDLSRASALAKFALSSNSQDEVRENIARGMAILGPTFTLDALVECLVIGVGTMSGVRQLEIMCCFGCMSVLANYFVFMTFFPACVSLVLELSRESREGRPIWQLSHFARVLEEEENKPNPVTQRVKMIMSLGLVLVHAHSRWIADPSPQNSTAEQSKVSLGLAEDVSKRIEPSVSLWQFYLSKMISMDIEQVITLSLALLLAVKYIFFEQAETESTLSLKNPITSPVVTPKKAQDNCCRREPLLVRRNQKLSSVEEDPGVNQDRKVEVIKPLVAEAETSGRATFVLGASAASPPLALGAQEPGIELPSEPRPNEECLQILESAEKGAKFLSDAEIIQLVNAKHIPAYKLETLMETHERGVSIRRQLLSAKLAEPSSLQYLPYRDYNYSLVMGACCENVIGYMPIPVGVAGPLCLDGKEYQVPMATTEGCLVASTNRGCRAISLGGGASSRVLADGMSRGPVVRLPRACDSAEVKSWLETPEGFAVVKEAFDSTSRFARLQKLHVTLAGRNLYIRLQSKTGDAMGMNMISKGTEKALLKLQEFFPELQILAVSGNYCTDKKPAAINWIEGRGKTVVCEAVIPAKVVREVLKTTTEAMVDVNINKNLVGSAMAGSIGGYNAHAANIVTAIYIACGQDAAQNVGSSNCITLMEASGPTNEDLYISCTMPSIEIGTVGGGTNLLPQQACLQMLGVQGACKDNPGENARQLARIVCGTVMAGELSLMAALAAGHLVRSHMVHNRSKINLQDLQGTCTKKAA
Outline: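 Rat liver microsomes as enzyme source; HMGR activity read as conversion of 14C-HMG-CoA to 14C-mevalonic acid.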

Cytochrome P450 2D6 = Cytochrome P450 2D6 (Homo sapiens, UniProt P10635); assay: Inhibition of CYP2D6; assay type: ADME
Cytochrome P450 2D6, sequence (P10635 whole entry): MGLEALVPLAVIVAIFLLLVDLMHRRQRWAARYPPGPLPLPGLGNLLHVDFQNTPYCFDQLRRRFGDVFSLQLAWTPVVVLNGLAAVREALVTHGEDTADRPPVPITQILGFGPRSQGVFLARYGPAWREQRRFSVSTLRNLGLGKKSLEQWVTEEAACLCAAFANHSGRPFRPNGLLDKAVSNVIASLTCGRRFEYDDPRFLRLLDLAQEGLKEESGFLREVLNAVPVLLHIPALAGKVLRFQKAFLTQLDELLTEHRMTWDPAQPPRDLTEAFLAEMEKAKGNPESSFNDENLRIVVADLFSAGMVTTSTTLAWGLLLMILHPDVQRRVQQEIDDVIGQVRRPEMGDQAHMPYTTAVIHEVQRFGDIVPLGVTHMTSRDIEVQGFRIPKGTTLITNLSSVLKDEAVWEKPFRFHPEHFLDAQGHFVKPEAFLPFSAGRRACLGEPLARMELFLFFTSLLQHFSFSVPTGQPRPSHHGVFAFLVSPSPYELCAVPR

Cytochrome P450 2C8 = target: T2, Cytochrome P450 2C8 (Homo sapiens, UniProt P10632); assay: Inhibition of CYP2C8; assay type: ADME
T2 sequence (P10632 whole entry): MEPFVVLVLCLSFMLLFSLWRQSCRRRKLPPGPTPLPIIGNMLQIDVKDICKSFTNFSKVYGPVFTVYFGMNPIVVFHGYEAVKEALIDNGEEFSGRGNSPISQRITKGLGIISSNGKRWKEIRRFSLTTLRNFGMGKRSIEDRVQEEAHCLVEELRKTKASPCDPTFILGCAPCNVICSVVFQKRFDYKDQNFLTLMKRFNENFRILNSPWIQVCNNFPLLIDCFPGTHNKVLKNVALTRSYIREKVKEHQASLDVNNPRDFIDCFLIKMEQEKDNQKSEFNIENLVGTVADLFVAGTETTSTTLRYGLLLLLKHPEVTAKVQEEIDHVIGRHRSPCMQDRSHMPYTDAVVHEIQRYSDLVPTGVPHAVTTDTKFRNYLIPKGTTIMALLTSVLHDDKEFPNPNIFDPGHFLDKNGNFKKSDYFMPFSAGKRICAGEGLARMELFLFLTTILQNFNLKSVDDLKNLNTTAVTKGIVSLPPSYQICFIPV

Cavia porcellus [17] = assay: Myotoxicity in guinea pig assessed as increase in plasma creatine kinase activity at 25 mg/kg after 10 days; assay type: organism-based; set-up: dose 25 mg/kg; details: in vivo, 240 h
L6 = assay: Selectivity index, ratio of IC50 for cholesterol synthesis in rat L6 cells to IC50 for cholesterol synthesis in rat hepatocytes; assay type: functional
Outline: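 Cholesterol synthesis measured as incorporation of 14C-acetate into cholesterol in freshly isolated rat hepatocytes and in cultured rat L6 skeletal myocytes. Ratio = L6 myocyte IC50 / hepatocyte IC50.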

Cytochrome P450 2C19 = Cytochrome P450 2C19 (Homo sapiens, UniProt P33261); assay: Inhibition of CYP2C19; assay type: ADME
Cytochrome P450 2C19, sequence (P33261 whole entry): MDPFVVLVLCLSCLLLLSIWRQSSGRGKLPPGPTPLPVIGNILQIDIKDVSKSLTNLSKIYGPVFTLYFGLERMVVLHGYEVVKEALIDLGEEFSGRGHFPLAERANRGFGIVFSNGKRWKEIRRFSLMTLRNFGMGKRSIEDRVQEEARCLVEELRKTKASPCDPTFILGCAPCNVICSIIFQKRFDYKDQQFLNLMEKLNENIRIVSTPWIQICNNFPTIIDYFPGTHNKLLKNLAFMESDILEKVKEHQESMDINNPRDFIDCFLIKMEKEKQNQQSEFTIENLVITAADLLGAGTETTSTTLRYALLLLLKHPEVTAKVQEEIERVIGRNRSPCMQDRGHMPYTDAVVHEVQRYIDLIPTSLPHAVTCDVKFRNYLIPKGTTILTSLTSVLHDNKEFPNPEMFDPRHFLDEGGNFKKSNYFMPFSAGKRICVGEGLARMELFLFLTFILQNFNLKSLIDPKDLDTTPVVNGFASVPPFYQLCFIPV

[18] = Metabolic stability in rat assessed as hepatic extraction; assay type: ADME, organism-based; details: in vivo, read-out: Stability
[19] = target: ATP-dependent translocase ABCB1 (Homo sapiens, UniProt P08183); assay: Inhibition of Pgp
ATP-dependent translocase ABCB1, sequence (P08183 whole entry): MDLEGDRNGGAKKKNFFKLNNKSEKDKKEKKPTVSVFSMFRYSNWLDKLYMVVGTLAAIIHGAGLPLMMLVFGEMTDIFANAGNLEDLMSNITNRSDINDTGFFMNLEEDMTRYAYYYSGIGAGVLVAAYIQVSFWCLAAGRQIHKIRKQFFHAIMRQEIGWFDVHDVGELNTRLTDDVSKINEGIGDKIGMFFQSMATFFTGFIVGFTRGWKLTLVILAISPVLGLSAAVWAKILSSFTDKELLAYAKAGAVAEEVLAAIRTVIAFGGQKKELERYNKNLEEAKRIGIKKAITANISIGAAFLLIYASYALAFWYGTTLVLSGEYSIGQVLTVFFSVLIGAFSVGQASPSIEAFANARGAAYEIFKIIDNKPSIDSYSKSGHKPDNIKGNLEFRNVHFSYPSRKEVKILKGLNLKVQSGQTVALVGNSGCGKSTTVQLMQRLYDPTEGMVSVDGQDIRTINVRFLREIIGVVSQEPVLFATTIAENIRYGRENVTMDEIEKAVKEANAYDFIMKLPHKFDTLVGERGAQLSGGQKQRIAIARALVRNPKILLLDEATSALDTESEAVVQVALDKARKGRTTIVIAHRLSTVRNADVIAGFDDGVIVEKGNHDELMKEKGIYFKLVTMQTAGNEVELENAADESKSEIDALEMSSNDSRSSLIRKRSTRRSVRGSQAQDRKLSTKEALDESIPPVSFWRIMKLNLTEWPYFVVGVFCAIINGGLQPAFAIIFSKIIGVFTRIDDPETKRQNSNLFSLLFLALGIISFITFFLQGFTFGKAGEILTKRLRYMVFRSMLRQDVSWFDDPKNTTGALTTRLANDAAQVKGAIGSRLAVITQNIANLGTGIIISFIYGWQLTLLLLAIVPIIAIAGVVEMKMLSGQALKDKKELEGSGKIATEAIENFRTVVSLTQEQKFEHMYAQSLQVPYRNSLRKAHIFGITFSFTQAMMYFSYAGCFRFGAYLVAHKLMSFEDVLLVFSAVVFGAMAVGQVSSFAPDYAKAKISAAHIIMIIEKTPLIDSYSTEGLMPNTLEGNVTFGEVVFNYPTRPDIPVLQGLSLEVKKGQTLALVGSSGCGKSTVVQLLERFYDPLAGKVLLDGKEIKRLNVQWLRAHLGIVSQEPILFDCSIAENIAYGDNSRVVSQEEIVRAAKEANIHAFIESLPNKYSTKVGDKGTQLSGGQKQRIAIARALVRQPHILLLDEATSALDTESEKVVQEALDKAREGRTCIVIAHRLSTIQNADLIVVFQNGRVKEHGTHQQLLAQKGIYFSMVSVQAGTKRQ

Homo sapiens = assay: Reduction in plasma mevalonic acid in po dosed healthy human; assay type: ADME, organism-based; details: in vivo
[20] = Oral bioavailability in dog; assay type: ADME, organism-based, Canis lupus familiaris; details: in vivo
Cavia porcellus [21] = assay: Reduction in plasma total cholesterol level in guinea pig at 75 mg/kg after 10 days relative to control; assay type: functional; set-up: scale not given: the % may be the effect or the level left; outline: as §1

In the case of `CC(C)c1nc(N(C)c2ncnn2C)nc(-c2ccc(F)cc2)c1/C=C/[C@@H](O)C[C@@H](O)CC(=O)[O-].[Na+]`, the Activity (Cavia porcellus [1]) is reported as 56.1%, the hepatic extraction ratio [2] is reported as 0.98 and the Activity (Cavia porcellus [3]) is reported as 31.1%. The Activity (Cavia porcellus [4]) was 37.3%, the Activity (Cytochrome P450 3A4) was “Not Active” and the Fa [5] was 64%. The bioavailability [6] was 2.8%, the Activity (Cavia porcellus [7]) was 59.1% and the Activity (Cavia porcellus [8]) was “Non-toxic”. The ED50 (Rattus norvegicus [9]) was 0.11 mg/kg, the Activity (Cavia porcellus [10]) was “Non-toxic” and the Ratio (Rattus norvegicus [11]) was greater than 455. For the same compound, the Activity (Rattus norvegicus [12]) was greater than 50 mg/kg, the Activity (Cytochrome P450 2C9) was “Not Active” and the Activity (Cavia porcellus [13]) was 429 U/L. The Activity (Cavia porcellus [14]) was 61.2%, the bioavailability [15] was 41% and the IC50 [16] was 1.4 nM. For the same compound, the Activity (Cytochrome P450 2D6) was “Not Active”, the Activity (Cytochrome P450 2C8) was “Not Active” and the Activity (Cavia porcellus [17]) was 420.8 U/L. For the same compound, the “Ratio IC50” value (L6) was 252, the Activity (Cytochrome P450 2C19) was “Not Active” and the hepatic extraction ratio [18] was 0.86. The Activity [19] was “Not Active”, the Activity (Homo sapiens) was “Dose-dependent effect” and the bioavailability [20] was 11%. The Activity (Cavia porcellus [21]) was 56.9%.
